Laboratory results as given in ChEMBL document CHEMBL1914438, “Synthesis and biological activity of novel N-cycloalkyl-(cycloalkylaryl)-2-[(3-R-2-oxo-2H-[1,2,4]triazino[2,3-c]quinazoline-6-yl)thio]acetamides” (2011).

Key:
Type in all cases: functional
HCT-15 = assay: Cytotoxicity against human HCT15 cells assessed as cell growth at 10^-5 M after 48 hrs by SRB assay; conditions: HCT-15, 48 h, read-out: Activity
Procedure, shortened: (§1)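 NCI 60-cell-line one-dose primary screen: cells inoculated and preincubated 24–48 h, then test agent added at a single 10^-5 M concentration for a further 48 h. Endpoint is sulforhodamine B protein staining read spectrophotometrically. Reported as percent growth relative to untreated control cells.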

[1] = Cytotoxicity against human Hs 578T cells assessed as cell growth at 10^-5 M after 48 hrs by SRB assay; conditions: read-out: Activity; procedure, shortened: as §1
U-251 = assay: Growth inhibition of human U251 cells after 48 hrs by SRB assay; conditions: U-251, 48 h
Procedure, shortened: (§2)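 NCI 60-cell-line human tumor panel. Cells were inoculated and preincubated for 24–48 h, then exposed continuously to compound for 48 h. Primary screen used a single 10^-5 M concentration. Growth was measured by sulforhodamine B protein staining, read spectrophotometrically, and reported as percent growth versus untreated controls. Selected compounds were also run at five 10-fold dilutions (10^-4 to 10^-8 M) to derive GI50 from time-zero-corrected absorbances.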

OVCAR-4 = assay: Cytotoxicity against human OVCAR4 cells assessed as cell growth at 10^-5 M after 48 hrs by SRB assay; conditions: OVCAR-4, 48 h, read-out: Activity
Procedure, shortened: (§3)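 NCI human tumor cell line panel from nine cancer types. Each line was inoculated and preincubated 24–48 h, then exposed to a single concentration (10^-5 M) for 48 h. Growth was read by sulforhodamine B protein staining, measured spectrophotometrically. Value reported as percent growth of treated cells relative to untreated controls.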

Escherichia coli = assay: Antibacterial activity against Escherichia coli assessed as zone of inhibition at 0.5 mg/mL after 24 hrs by stiff-plate agar-diffusion method; conditions: read-out: DIZ
ACHN = assay: Cytotoxicity against human ACHN cells assessed as cell growth at 10^-5 M after 48 hrs by SRB assay; conditions: read-out: Activity; procedure, shortened: as §1
[2] = tested on: Photobacterium leiognathi; assay: Antibacterial activity against Photobacterium leiognathi Sh1 assessed as inhibition of bacterial luminescence at 0.025 mg/mL after 10 mins by bioluminometry-based chronic action test; design: scale not given: the % may be the effect or the level left; conditions: in the assay text read “after 16 to 18 hrs” for “after 10 mins”
Procedure, shortened: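 Chronic (growth plus luminescence) test with P. leiognathi Sh1 at 10^5 cells/mL in chloride solution, compounds added in DMSO. After 10 min at 25 °C, growth medium added at 1:50 and the mix incubated 16–18 h at 30 °C. Luminescence then measured by bioluminometer as % of untreated control. Tetracycline reference.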

SNB-75 = assay: Cytotoxicity against human SNB75 cells assessed as cell growth at 10^-5 M after 48 hrs by SRB assay; conditions: SNB-75, 48 h, read-out: Activity; procedure, shortened: as §3
SF-295 [3] = assay: Cytotoxicity against human SF295 cells assessed as cell growth at 10^-5 M after 48 hrs by SRB assay; conditions: SF-295, 48 h, read-out: Activity; procedure, shortened: as §3
OVCAR-3 = assay: Growth inhibition of human OVCAR3 cells after 48 hrs by SRB assay; conditions: OVCAR-3, 48 h
Procedure, shortened: (§4)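 NCI panel of about 60 human tumor lines, 48 h continuous exposure at five 10-fold dilutions from 10^-4 to 10^-8 M. SRB protein staining was read as absorbance at time zero, in untreated controls and at each concentration. GI50 is the concentration giving 50% lower net protein increase than controls. TGI is where Ti = Tz, and LC50 is 50% protein loss versus start.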

CCRF-CEM = assay: Growth inhibition of human CCRF-CEM cells after 48 hrs by SRB assay; procedure, shortened: as §4
Staphylococcus aureus = assay: Antibacterial activity against Staphylococcus aureus assessed as zone of inhibition at 0.5 mg/mL after 24 hrs by stiff-plate agar-diffusion method; conditions: read-out: DIZ
MOLT-4 = assay: Cytotoxicity against human MOLT4 cells assessed as cell growth at 10^-5 M after 48 hrs by SRB assay; conditions: MOLT-4, 48 h, read-out: Activity; procedure, shortened: as §3
[4] = tested on: Photobacterium leiognathi; assay: Antibacterial activity against Photobacterium leiognathi Sh1 assessed as inhibition of bacterial luminescence at 0.025 mg/mL after 10 mins by bioluminometry-based acute action test; design: scale not given: the % may be the effect or the level left
Procedure, shortened: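 Marine P. leiognathi Sh1 (Azov Sea shrimp isolate) diluted in chloride solution to 10^5 cells/mL; compounds suspended in DMSO mixed with 1 mL bacterial suspension. Acute test: 10 min at 25 °C, then bioluminescence measured by bioluminometer as % of compound-free control. Tetracycline reference.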

T47D = assay: Growth inhibition of human T47D cells after 48 hrs by SRB assay; procedure, shortened: as §2
HT-29 = assay: Growth inhibition of human HT-29 cells after 48 hrs by SRB assay; conditions: HT-29, 48 h; procedure, shortened: as §4
HCT-116 = assay: Cytotoxicity against human HCT116 cells assessed as cell growth at 10^-5 M after 48 hrs by SRB assay; conditions: HCT-116, 48 h, read-out: Activity; procedure, shortened: as §1
UACC-257 = assay: Cytotoxicity against human UACC257 cells assessed as cell growth at 10^-5 M after 48 hrs by SRB assay; conditions: UACC-257, 48 h, read-out: Activity; procedure, shortened: as §3
786-0 = assay: Cytotoxicity against human 786-0 cells assessed as cell growth at 10^-5 M after 48 hrs by SRB assay; conditions: 786-0, 48 h, read-out: Activity; procedure, shortened: as §1
[5] = Cytotoxicity against human NCI60 cells assessed as cell growth at 10^-5 M after 48 hrs by SRB assay; conditions: NCI60, 48 h, read-out: Activity; procedure, shortened: as §3
SF-295 [6] = assay: Growth inhibition of human SF295 cells after 48 hrs by SRB assay; conditions: SF-295, 48 h; procedure, shortened: as §2
Mycobacterium = assay: Antibacterial activity against Mycobacterium luteum assessed as zone of inhibition at 0.1 mg/mL after 24 hrs by stiff-plate agar-diffusion method; conditions: read-out: DIZ
Aspergillus niger = assay: Antifungal activity against Aspergillus niger assessed as zone of inhibition of late spore formation at 0.5 mg/mL after 48 to 72 hrs by stiff-plate agar-diffusion method; conditions: read-out: DIZ
SK-OV-3 = assay: Cytotoxicity against human SKOV3 cells assessed as cell growth at 10^-5 M after 48 hrs by SRB assay; conditions: SK-OV-3, 48 h, read-out: Activity; procedure, shortened: as §3
TK-10 = assay: Cytotoxicity against human TK10 cells assessed as cell growth at 10^-5 M after 48 hrs by SRB assay; conditions: TK-10, 48 h, read-out: Activity; procedure, shortened: as §3
NCI-H522 = assay: Growth inhibition of human NCI-H522 cells after 48 hrs by SRB assay; conditions: NCI-H522, 48 h; procedure, shortened: as §4
A549 = assay: Cytotoxicity against human A549 cells assessed as cell growth at 10^-5 M after 48 hrs by SRB assay; conditions: A549, 48 h, read-out: Activity; procedure, shortened: as §1
[7] = read-out: pLC50 (the source's name) (converted)

CCC1C2CCC(C2)C1NC(=O)CSc1nc2ccccc2c2nc(=O)c(-c3ccc(OC)cc3)nn12 (stereo unspecified)
growth at 10 µM (HCT-15): 67.9%
growth at 10 µM [1]: -9.67%
GI50 (U-251): 1 µM
CC50 (U-251; [7]): 5.75 µM
TGI (U-251; read-out: pTGI (converted)): 2.29 µM
growth at 10 µM (OVCAR-4): -58.5%
zone of inhibition at 500 µg/mL (Escherichia coli): 0 mm
growth at 10 µM (ACHN): -17.1%
Activity [2]: 85.3%
growth at 10 µM (SNB-75): 4.94%
growth at 10 µM (SF-295 [3]): 69.9%
GI50 (OVCAR-3): 1.48 µM
CC50 (OVCAR-3; [7]): 28.2 µM
TGI (OVCAR-3; read-out: pTGI (converted)): 5.62 µM
GI50 (CCRF-CEM): 2 µM
CC50 (CCRF-CEM; [7]): > 50.1 µM
TGI (CCRF-CEM; read-out: pTGI): > 50.1 µM
zone of inhibition at 500 µg/mL (Staphylococcus aureus): 0 mm
growth at 10 µM (MOLT-4): 11.4%
Activity [4]: 38.5%
GI50 (T47D): 3.72 µM
CC50 (T47D; [7]): > 50.1 µM
TGI (T47D; read-out: pTGI): > 50.1 µM
GI50 (HT-29): 3.24 µM
CC50 (HT-29; [7]): > 50.1 µM
TGI (HT-29; read-out: pTGI): > 50.1 µM
growth at 10 µM (HCT-116): 64.3%
growth at 10 µM (UACC-257): 55.6%
growth at 10 µM (786-0): 77.7%
growth at 10 µM [5]: 73.7%
GI50 (SF-295 [6]): 3.47 µM
CC50 (SF-295 [6]; [7]): > 50.1 µM
TGI (SF-295 [6]; read-out: pTGI (converted)): 21.9 µM
zone of inhibition at 100 µg/mL (Mycobacterium): 0 mm
zone of inhibition at 500 µg/mL (Aspergillus niger): 18 mm
growth at 10 µM (SK-OV-3): -5.12%
growth at 10 µM (TK-10): 13.8%
GI50 (NCI-H522): 1.35 µM
CC50 (NCI-H522; [7]): 38.9 µM
TGI (NCI-H522; read-out: pTGI (converted)): 7.94 µM
growth at 10 µM (A549): 50.4%
